ChEMBL document CHEMBL1125836, “Disubstituted tetrahydrofurans and dioxolanes and PAF antagonists” (J Med Chem, 1991)
“And” between values parts separate entries of the source, which are not always exact repeats. Equal values may be shown once.

Tests used:
[1] = molecular target: Platelet-activating factor receptor (Rattus norvegicus) (UniProt P46002); test: Activity expressed as the dose required to reduce the lowering of the arterial blood pressure caused by PAF by 50%; assay type: functional; details: Artery
Platelet-activating factor receptor (Rattus norvegicus), sequence (P46002 whole entry): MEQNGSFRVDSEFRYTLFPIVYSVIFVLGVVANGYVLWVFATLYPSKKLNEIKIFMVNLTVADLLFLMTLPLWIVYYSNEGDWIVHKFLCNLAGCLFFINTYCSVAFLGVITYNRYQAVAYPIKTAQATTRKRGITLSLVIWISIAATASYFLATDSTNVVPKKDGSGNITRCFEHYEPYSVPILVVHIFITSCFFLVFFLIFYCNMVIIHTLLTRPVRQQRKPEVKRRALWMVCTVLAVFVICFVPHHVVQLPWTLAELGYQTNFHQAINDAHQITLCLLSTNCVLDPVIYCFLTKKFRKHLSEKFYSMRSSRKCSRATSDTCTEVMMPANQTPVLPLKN
How it was run: (§1)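 Male Sprague-Dawley rats (180–220 g) anesthetized with sodium pentobarbital (50 mg/kg ip). Carotid arterial pressure was recorded. Compound was given iv in saline (1 mL/kg) via femoral vein 3 min before PAF (0.5 μg/kg iv); vehicle controls.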

[2] = species on record: Rattus norvegicus; test: Activity expressed as the dose required to reduce the lowering of the arterial blood pressure caused by PAF by 50%.; assay type: functional; details: Artery, read-out: ID50 (the source's name); how it was run: as §1

| Compound | ID50 [1] | ED50 [2] [mg/kg] |
| --- | --- | --- |
| CCCCCCCCCCCCCCCCCCOCC1COC(COC(=O)N(Cc2cc[n+](CC)cc2)C(C)=O)C1 (stereo not given) | 1.6 mg/kg |  |
| CCCCCCCCCCCCCCCCCC1OCC(COCCCCCC[n+]2cscc2C)O1 (stereo not given) | 3.1 mg/kg |  |
| CCCCCCCCCCCCCCCCCC1CC(COC(=O)N(Cc2cccc[n+]2CC)C(C)=O)CO1 (stereo not given) | 0.052 mg/kg |  |
| CCCCCCCCCCCCCCCNC(=O)OCC1CC(COC(=O)N(Cc2cccc[n+]2CC)C(C)=O)CO1 (stereo in doubt; form 1) | 0.057 mg/kg |  |
| CCCCCCCCCCCCCCCCOCC1OCC(COC(=O)CCCCC[n+]2ccsc2)O1 (stereo not given) | 1.1 mg/kg |  |
| CCCCCCCCCCCCCCC1COC(COC(=O)N(Cc2cccc[n+]2CC)C(C)=O)C1 (stereo not given) | 0.24 mg/kg |  |
| CCCCCCCCCCCCCCCCOCC1COC(COC(=O)N(Cc2cccc[n+]2C)C(C)=O)C1 (stereo not given) | 0.24 mg/kg |  |
| CCCCCCCCCCCCCCCCCC1OCC(COCCCCCCCC[n+]2ccsc2)O1.Cc1ccc(S(=O)(=O)[O-])cc1 (stereo not given) |  | > 5 |
| CC1OCC(COC(=O)CCCCC[n+]2ccsc2)O1.Cc1ccc(S(=O)(=O)[O-])cc1 (stereo not given) |  | > 5 |
| CCCCCCCCCCCCCCCCOCC1CC(COCCCCCC[n+]2ccsc2)CO1 (stereo not given) | 1.8 mg/kg |  |
| CCCCCCCCCCCCCCCCOCC1COC(COC(=O)N(Cc2ccccn2)C(C)=O)C1 (stereo not given) | > 5 mg/kg |  |
| CCCCCCCCCCCCCCCCCC1CCC(COC(=O)N(Cc2cccc[n+]2CC)C(C)=O)O1 (stereo not given) | 0.15 mg/kg |  |
| CCCCCCCCCCCCCCC1COC(COP(=O)([O-])OCC[N+](C)(C)C)C1 (stereo not given) | > 5 mg/kg |  |
| CCCCCCCCCCCCCCCCCCOCC1COC(COC(=O)Nc2cc[n+](CC)cc2)C1 (stereo not given) | > 5 mg/kg |  |
| CCCCCCCCCCCCCCCCCCCC1OCC(COC(=O)CCCCC[n+]2ccsc2)O1 (stereo not given) | 5.1 mg/kg |  |
| CCCCCCCCCCCCCCCCOCC1OCC(COC(=O)N(Cc2cccc[n+]2CC)C(C)=O)O1 (stereo not given) | 0.024 mg/kg |  |
| CCCCCCCCCCCCCCCCCCOCC1CC(COCCCCCCC[n+]2ccsc2)CO1 (stereo not given) | 2.1 mg/kg |  |
| CCCCCCCCCCCCCCCCOCC1OCC(COCCCCCC[n+]2ccsc2)O1 (stereo not given) | 1.8 mg/kg |  |
| CCCCCCCCCCCCCCCCCCNC(=O)OCC(COC(=O)N(Cc1cccc[n+]1CC)C(C)=O)OC (stereo not given) | 0.0078 mg/kg and 0.011 mg/kg |  |
| CCCCCCCCCCCCCCCNC(=O)OCC1COC(COC(=O)N(Cc2cccc[n+]2CC)C(C)=O)C1 (stereo not given) | 0.067 mg/kg and 0.033 mg/kg |  |
| CCCCCCCCCCCCCCC1COC(COP(=O)([O-])OCC[n+]2ccccc2)C1 (stereo not given) | > 5 mg/kg |  |
| CCCCCCCCCCCCCCCCCC1OCC(COCCCCCC[n+]2ccccc2)O1 (stereo not given) | > 5 mg/kg |  |
| CCCCCCCCCCCCCCCNC(=O)OCC1CC(COC(=O)N(Cc2cccc[n+]2CC)C(C)=O)CO1 (stereo in doubt; form 2) | 0.042 mg/kg |  |
| CCCCCCCCCCCCCCCCCC1OCC(COC(=O)CCCCC[n+]2ccsc2)O1 (stereo not given) | 0.88 mg/kg |  |
| CCCCCCCCCCCCCCCCCC1OCC(COCCCCCC[n+]2ccsc2)O1 (stereo not given) | 1.3 mg/kg |  |

| Compound | ID50 [1] | ED50 [2] [mg/kg] |
| --- | --- | --- |
| CCCCCCCCCCCCCCOCC1COC(COCCCCCC[n+]2ccsc2)C1 (stereo not given) | 3.1 mg/kg |  |
| CCCCCCCCCCCCCCCCCCOCC1COC(COC(=O)N(Cc2ccc[n+](CC)c2)C(C)=O)C1 (stereo not given) | > 5 mg/kg |  |
| CCCCCCCCCCCCCCCC1CCC(COCCCCCC[n+]2ccsc2)O1 (stereo not given) | 2 mg/kg |  |
| CCCCCCCCCCCCCCC1COC(COC(=O)CCCCC[n+]2ccsc2)C1.Cc1ccc(S(=O)(=O)[O-])cc1 (stereo not given) |  | > 5 |
| CCCCCCCCCCCCCCC1COC(COCCCCCC[n+]2cccc3ccccc32)C1 (stereo not given) | 3 mg/kg |  |
| CCCCCCCCCCCCCCCCCC1OCC(COP(=O)([O-])OCC[N+](C)(C)C)O1 (stereo not given) | > 5 mg/kg |  |
| CCCCCCCCCCCCCC1OCC(COC(=O)CCCCC[n+]2ccsc2)O1 (stereo not given) | > 5 mg/kg |  |
| CCCCCCCCCCCCCCCCOCC1COC(COC(=O)N(CCc2cccc[n+]2CC)C(C)=O)C1 (stereo not given) | > 5 mg/kg |  |
| CCCCCCCCCCCCCCOCC1COC(COC(=O)N(Cc2cccc[n+]2CC)C(C)=O)O1 (stereo not given) | 0.2 mg/kg |  |
| CCCCCCCCCCCCCCCCCCOCC1COC(COC(=O)N(Cc2cccc[n+]2CC)C(C)=O)O1 (stereo not given) | 0.017 mg/kg |  |
| CCCCCCCCCCCCCCCC1OCC(COC(=O)CCCCC[n+]2ccsc2)O1 (stereo not given) | 0.86 mg/kg |  |
| CCCCCCCCCCCCCCCCCCC1COC(COC(=O)N(Cc2cccc[n+]2CC)C(C)=O)C1 (stereo not given) | 0.23 mg/kg |  |
| CCCCCCCCCCCCCCCCOCC1COC(COC(=O)N(C(C)=O)c2cc[n+](CC)cc2)C1 (stereo not given) | > 5 mg/kg |  |
| CCCCCCCCCCCCCCCCCCOCC1CC(COCCCCC[n+]2ccsc2)CO1 (stereo not given) | 2.5 mg/kg |  |
| CCCCCCCCCCCCCCOCC1COC(COCCCCCCC[n+]2ccsc2)C1 (stereo not given) | 1.4 mg/kg |  |
| CCCCCCCCCCCCCCCCCC1OCC(COCCCCCC[n+]2cccc3ccccc32)O1 (stereo not given) | 3.8 mg/kg |  |
| CCCCCCCCCCCCCCCNC(=O)OCC1CC(COC(=O)N(Cc2cccc[n+]2CC)C(C)=O)CO1 (stereo not given) | 0.049 mg/kg |  |
| CCCCCCCCCCCCCCCCCC1OCC(COCCCCCC[N+]2(C)CCOCC2)O1 (stereo not given) | > 5 mg/kg |  |
| CCCCCCCCCCCCCCC1COC(COCCCCCCC[n+]2ccsc2)C1 (stereo not given) | 1.5 mg/kg |  |
| CCCCCCCCCCCCCCCCOCC1COC(COC(=O)N(Cc2cccc[n+]2CC)C(C)=O)C1 (stereo not given) | 0.044 mg/kg and 0.035 mg/kg |  |
| CCCCCCCCCCCCCCC1COC(COCCCCCC[N+](C)(C)C)C1 (stereo not given) | > 5 mg/kg |  |
| CCCCCCCCCCCCCCCCCC1OCC(COCCCC[n+]2ccsc2)O1 (stereo not given) | > 5 mg/kg |  |
| CCCCCCCCCCCCCCCCCCOCC1OCC(COC(=O)N(Cc2cccc[n+]2CC)C(C)=O)O1 (stereo not given) | 0.041 mg/kg |  |
| CCCCCCCCCCCCCCCCCC1OCC(COP(=O)([O-])OCC[n+]2ccccc2)O1 (stereo not given) | > 5 mg/kg |  |
| CCCCCCCCCCCCCCCCCC1OCC(COCCCCCC[N+](C)(C)C)O1 (stereo not given) | > 5 mg/kg |  |

| Compound | ID50 [1] | ED50 [2] [mg/kg] |
| --- | --- | --- |
| CCCCCCCCCCCCCCCCOCC1COC(COC(=O)N(Cc2cccc[n+]2CC)C(=O)OCC)C1 (stereo not given) | 0.035 mg/kg |  |
| CCCCCCCCCCCCCCC1COC(COCCCCCC[n+]2ccsc2)C1 (stereo in doubt; form 2) | 2.9 mg/kg |  |
| CCCCCCCCCCCCCCCC1CCC(COC(=O)N(Cc2cccc[n+]2CC)C(C)=O)O1 (stereo not given) | 0.15 mg/kg |  |
| CCCCCCCCCCCCCCCCCC1COC(COC(=O)N(Cc2cccc[n+]2CC)C(C)=O)O1 (stereo not given) | 0.074 mg/kg |  |
| CCCCCCCCCCCCCCCCCC1OCC(COC(=O)N(Cc2cccc[n+]2CC)C(C)=O)O1 (stereo not given) | 0.24 mg/kg |  |
| CCCCCCCCCCCCCCCCCCOCC1COC(COC(=O)N(Cc2cccc[n+]2CC)C(C)=O)C1 (stereo not given) | 0.035 mg/kg |  |
| CCCCCCCCCCCCCCCCOCC1COC(COC(=O)CCCCC[n+]2ccsc2)C1 (stereo not given) | 1.7 mg/kg |  |
| CCCCCCCCCCCCCCCCOCC1COC(COC(=O)NCc2cccc[n+]2CC)C1 (stereo not given) | > 5 mg/kg |  |
| CCCCCCCCCCCCCCC1COC(COCCCCCC[n+]2ccsc2)C1 (stereo in doubt; form 1) | 2.5 mg/kg |  |
| CCCCCCCCCCCCCCC1COC(COCCCC[n+]2ccsc2)C1 (stereo not given) | > 5 mg/kg |  |
| CCCCCCCCCCCCCCCCCCOCC1COC(COC(=O)NCc2cc[n+](CC)cc2)C1 (stereo not given) | > 5 mg/kg |  |
| CCCCCCCCCCCCCCOCC1COC(COC(=O)N(Cc2cccc[n+]2CC)C(C)=O)C1 (stereo not given) | 0.087 mg/kg |  |
| CCCCCCCCCCCCCCCCCCOCC1COC(COC(=O)CCCCC[n+]2ccsc2)C1 (stereo not given) | 2.4 mg/kg |  |
| CCCCCCCCCCCCCCCC1CCC(COC(=O)CCCCC[n+]2ccsc2)O1 (stereo not given) | 1.2 mg/kg |  |
| CCCCCCCCCCCCCCCCCCOCC1CC(COC(=O)CCCCC[n+]2ccsc2)CO1 (stereo not given) | 1.1 mg/kg |  |
| CCCCCCCCCCCCOCC1COC(COCCCCCCC[n+]2ccsc2)C1 (stereo not given) | 3.7 mg/kg |  |
| CCCCCCCCCCCCCCCCOCC1OCC(COCCCC[n+]2ccsc2)O1 (stereo not given) | 2.7 mg/kg |  |
| CCCCCCCCCCCCCCC1COC(COCCCCCCCC[n+]2ccsc2)C1 (stereo not given) | 2.3 mg/kg |  |
| CCCCCCCCCCCCCCCCC1COC(COCCCCCCC[n+]2ccsc2)C1 (stereo not given) | 2 mg/kg |  |
| CCCCCCCCCCCCCCCCOCC1COC(COC(=O)NCCc2cccc[n+]2CC)C1 (stereo not given) | > 5 mg/kg |  |
| CCCCCCCCCCCCCCCCOCC1CCC(COC(=O)N(Cc2cccc[n+]2CC)C(C)=O)O1 (stereo not given) | 0.036 mg/kg |  |
| CCCCCCCCCCCCCCCCOCC1COC(COCCCCCC[n+]2ccsc2)C1 (stereo not given) | 1.2 mg/kg |  |
| CCCCCCCCCCCCCCCCOCC1CC(COC(=O)N(Cc2cccc[n+]2CC)C(C)=O)CO1 (stereo not given) | 0.027 mg/kg and 0.02 mg/kg |  |
| CCCCCCCCCCCCCCCCOCC1COC(COC(=O)N(C(C)=O)c2ccc[n+](CC)c2)C1 (stereo not given) | 0.13 mg/kg |  |
| CCCCCCCCCCCCCCCCOCC1COC(COC(=O)N(Cc2cccc[n+]2CC)C(C)=O)O1 (stereo not given) | 0.057 mg/kg and 0.029 mg/kg |  |
